Series [1] in a line: Antioxidant activity assessed as hydroxy radical-scavenging activity. The format is physicochemical. The essentials: (§1)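 Radical scavenging of each tannin measured against DPPH and hydroxy radicals by literature methods, with BHT and Trolox as reference antioxidants.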
A short description of series [2]: Antioxidant activity assessed as DPPH radical-scavenging activity incubated for 30 mins by spectrophotometry. The format is physicochemical. The essentials:
as §1

Series [3] has as its system J774. The experiment in a line: Increase in cell viability of mouse J774 cells at 0.01 to 10 uM by MTT assay. The format is functional, cell-based.
The test system of series [4] is Mus musculus. The experiment in a line: Anti-inflammatory activity in mouse model of croton oil-induced ear edema assessed as inhibition of ear swelling at 200 mg/kg, sc. The format is functional.
For another series, the system named is Liver microsome. Kind of series: Antioxidant activity assessed as inhibition of Fe2+-cysteine-induced lipid peroxidation in rat liver microsomes incubated for 30 mins by thiobarbituric acid based assay. The format is functional. The conditions noted are these: 0.5 h.
Series [5] relates to Mus musculus. The experiment in a line: Anti-inflammatory activity in mouse model of croton oil-induced ear edema assessed as inhibition of ear swelling at 50 mg/kg, sc. The format is functional.
Series [6] deals with Mus musculus. Kind of series: Anti-inflammatory activity in mouse model of croton oil-induced ear edema assessed as inhibition of ear swelling at 100 mg/kg, sc. It is filed as functional.
Series [7] deals with Mus musculus. The experiment in a line: Anti-inflammatory activity in mouse model of carrageenan-induced paw edema assessed as inhibition of paw edema at 50 mg/kg, sc. The format is functional.
In series [8] the test system is Mus musculus. Kind of series: Anti-inflammatory activity in DBA/1 mouse model of collagen induced arthritis assessed as inhibition of disease progression and development at 20 mg/kg, sc measured on day 57. The format is functional. The conditions noted are these: DBA/1, sc, 1368 h.
The test system of series [9] is J774. The experiment in a line: Inhibition of nitric oxide production in LPS-induced mouse J774 cells at 0.01 to 10 uM incubated for 24 hrs by Griess reaction based assay. The format is functional, cell-based.
For series [10], the system named is J774. The experiment in a line: Inhibition of TNFalpha production in LPS-induced mouse J774 cells at 0.01 to 10 uM. The format is functional, cell-based.
The subject of series [11] is J774. Kind of series: Inhibition of IL6 production in LPS-induced mouse J774 cells at 0.01 to 10 uM. It is filed as functional, cell-based.

Calls of active or inactive are those of the source. The rule behind the calls is not given here.

`O=C1O[C@@H]2O[C@H](CO)[C@@H](O)[C@H](OC(=O)c3cc(O)c(O)c(O)c3)[C@H]2OC(=O)c2cc(Oc3c(C(=O)O[C@H]4C(O)O[C@@H]5COC(=O)c6cc(O)c(O)c(O)c6-c6c(cc(O)c(O)c6O)C(=O)O[C@H]5[C@@H]4OC(=O)c4cc(O)c(O)c(O)c4)cc(O)c(O)c3O)c(O)c(O)c2Oc2cc1cc(O)c2O` (stereo partly drawn): the IC50 in series [1] worked out at 15.8 µM; in series [2] it was 2.4 µM.
For `O=C1O[C@@H]2O[C@@H]3COC(=O)c4cc(O)c(O)c(O)c4-c4c(cc(O)c(O)c4O)C(=O)O[C@H]3[C@H](OC(=O)c3cc(O)c(O)c(O)c3)[C@H]2OC(=O)c2cc(Oc3c(C(=O)O[C@H]4C(O)O[C@H](CO)[C@@H](O)[C@@H]4OC(=O)c4cc(O)c(O)c(O)c4)cc(O)c(O)c3O)c(O)c(O)c2Oc2cc1cc(O)c2O` (stereo partly drawn) the same measures were 36.8 µM and 4.73 µM.
On to `O=C(O[C@@H]1O[C@@H]2COC(=O)c3cc(O)c(O)c(O)c3-c3c(cc(O)c(O)c3O)C(=O)O[C@H]2[C@H](OC(=O)c2cc(O)c(O)c(O)c2)[C@H]1OC(=O)c1cc(O)c(O)c(O)c1Oc1cc2c(c(O)c1O)Oc1cc(cc(O)c1O)C(=O)O[C@@H]1O[C@@H]3COC(=O)c4cc(O)c(O)c(O)c4-c4c(cc(O)c(O)c4O)C(=O)O[C@H]3[C@H](OC(=O)c3cc(O)c(O)c(O)c3)[C@H]1OC2=O)c1cc(O)c(O)c(Oc2c(C(=O)O[C@H]3[C@H](OC(=O)c4cc(O)c(O)c(O)c4)O[C@H](CO)[C@@H](O)[C@@H]3OC(=O)c3cc(O)c(O)c(O)c3)cc(O)c(O)c2O)c1`, for which the 50% inhibitory concentration (IC50) in [1] came to 47.6 µM; in series [2], 3.06 µM. Moreover, the outcome in the series with J774 [3] was Active.
In the case of `O=C1O[C@@H]2O[C@@H]3COC(=O)c4cc(O)c(O)c(O)c4-c4c(cc(O)c(O)c4O)C(=O)O[C@H]3[C@H](OC(=O)c3cc(O)c(O)c(O)c3)[C@H]2OC(=O)c2cc(Oc3c(C(=O)O[C@H]4[C@H](OC(=O)c5cc(O)c(O)c(O)c5)O[C@H](CO)[C@@H](O)[C@@H]4OC(=O)c4cc(O)c(O)c(O)c4)cc(O)c(O)c3O)c(O)c(O)c2Oc2cc1cc(O)c2O`, the IC50 in series [1] turned out to be 16.3 µM; in series [2], 4.44 µM. Besides, in the series on J774 [3], the result was Active.
For `O=C1O[C@@H]2O[C@@H]3COC(=O)c4cc(O)c(O)c(O)c4-c4c(cc(O)c(O)c4O)C(=O)O[C@H]3[C@H](OC(=O)c3cc(O)c(O)c(O)c3)[C@H]2OC(=O)c2cc(O)c(O)c(O)c2Oc2cc(cc(O)c2O)C(=O)O[C@@H]2O[C@@H]3COC(=O)c4cc(O)c(O)c(O)c4-c4c(cc(O)c(O)c4O)C(=O)O[C@H]3[C@H](OC(=O)c3cc(O)c(O)c(O)c3)[C@H]2OC(=O)c2cc(O)c(O)c(O)c2Oc2cc1cc(O)c2O` the same measures were 42.9 µM, 4.43 µM and “Active”.
For `O=C(O[C@@H]1O[C@@H]2COC(=O)c3cc(O)c(O)c(O)c3-c3c(cc(O)c(O)c3O)C(=O)O[C@H]2[C@H](OC(=O)c2cc(O)c(O)c(O)c2)[C@H]1OC(=O)c1cc(O)c(O)c(O)c1Oc1cc(C(=O)O[C@@H]2O[C@@H]3COC(=O)c4cc(O)c(O)c(O)c4-c4c(cc(O)c(O)c4O)C(=O)O[C@H]3[C@H](OC(=O)c3cc(O)c(O)c(O)c3)[C@H]2OC(=O)c2cc(O)c(O)c(O)c2Oc2cc3c(c(O)c2O)Oc2cc(cc(O)c2O)C(=O)O[C@@H]2O[C@@H]4COC(=O)c5cc(O)c(O)c(O)c5-c5c(cc(O)c(O)c5O)C(=O)O[C@H]4[C@H](OC(=O)c4cc(O)c(O)c(O)c4)[C@H]2OC3=O)cc(O)c1O)c1cc(O)c(O)c(O)c1` the same measures were 55.1 µM, 4.23 µM and “Active”.
Turning to `COc1cc(C(=O)O[C@@H]2[C@@H](OC(=O)c3cc(OC)c(OC)c(OC)c3Oc3cc4c(c(OC)c3OC)Oc3cc(cc(OC)c3OC)C(=O)O[C@@H]3O[C@@H]5COC(=O)c6cc(OC)c(OC)c(OC)c6-c6c(cc(OC)c(OC)c6OC)C(=O)O[C@H]5[C@H](OC(=O)c5cc(OC)c(OC)c(OC)c5)[C@H]3OC4=O)[C@H](OC)O[C@@H]3COC(=O)c4cc(OC)c(OC)c(OC)c4-c4c(cc(OC)c(OC)c4OC)C(=O)O[C@@H]23)cc(OC)c1OC`, the IC50 in series [1] and in series [2] was greater than 100 µM each time. The inhibition in vivo at 200 mg/kg with Mus musculus [4] was -0.7%.
Turning to `COc1cc(C(=O)O[C@@H]2[C@H]3OC(=O)c4cc(Oc5c(C(=O)O[C@H]6[C@@H](OC)O[C@@H]7COC(=O)c8cc(OC)c(OC)c(OC)c8-c8c(cc(OC)c(OC)c8OC)C(=O)O[C@H]7[C@@H]6OC(=O)c6cc(OC)c(OC)c(OC)c6)cc(OC)c(OC)c5OC)c(OC)c(OC)c4Oc4cc(cc(OC)c4OC)C(=O)O[C@@H]3O[C@@H]3COC(=O)c4cc(OC)c(OC)c(OC)c4-c4c(cc(OC)c(OC)c4OC)C(=O)O[C@@H]23)cc(OC)c1OC`, the 50% inhibitory concentration (IC50) in series [1] and in [2] was greater than 100 µM each time. The inhibition in vivo at 200 mg/kg with Mus musculus [4] came to 2.1%.
Consider `Cc1cc(C(C)(C)C)c(O)c(C(C)(C)C)c1` [BUTYLATED HYDROXYTOLUENE], for which the figures for the half-inhibitory concentration (IC50) in [1] and in [2] were 22.6 µM and 7.08 µM, respectively.
In the same order, the values of `O=C(O)c1cc(O)c(O)c(O)c1` [GALLIC ACID] are 15.7 µM and 7.23 µM.
With `O=C(O[C@@H]1O[C@@H]2COC(=O)c3cc(O)c(O)c(O)c3-c3c(cc(O)c(O)c3O)C(=O)O[C@H]2[C@H](OC(=O)c2cc(O)c(O)c(O)c2)[C@H]1OC(=O)c1cc(O)c(O)c(O)c1-c1c(C(=O)O[C@@H]2O[C@@H]3COC(=O)c4cc(O)c(O)c(O)c4-c4c(cc(O)c(O)c4O)C(=O)O[C@H]3[C@H](OC(=O)c3cc(O)c(O)c(O)c3)[C@H]2OC(=O)c2cc(O)c(O)c(O)c2)cc(O)c(O)c1O)c1cc(O)c(O)c(O)c1` [HIRTELLIN A], the 50% inhibitory concentration (IC50) in the series on Liver microsome turned out to be 15.6 µM; in series [1], 38.5 µM; in series [2] it was 4.61 µM. Besides, the result with J774 [3] was Active.
Regarding `O=C(O[C@@H]1O[C@@H]2COC(=O)c3cc(O)c(O)c(O)c3-c3c(cc(O)c(O)c3O)C(=O)O[C@H]2[C@H](OC(=O)c2cc(O)c(O)c(O)c2)[C@H]1OC(=O)c1cc(O)c(O)c(O)c1Oc1cc2c(c(O)c1O)Oc1cc(cc(O)c1O)C(=O)O[C@@H]1O[C@@H]3COC(=O)c4cc(O)c(O)c(O)c4-c4c(cc(O)c(O)c4O)C(=O)O[C@H]3[C@H](OC(=O)c3cc(O)c(O)c(O)c3)[C@H]1OC2=O)c1cc(O)c(O)c(O)c1` [HIRTELLIN B], the IC50 came to 48.8 µM with Liver microsome, 39.7 µM in series [1] and 4.1 µM in [2]. Besides, the result with J774 [3] was Active.
As for `O=C(O[C@@H]1O[C@@H]2COC(=O)c3cc(O)c(O)c(O)c3-c3c(cc(O)c(O)c3O)C(=O)O[C@H]2[C@H](OC(=O)c2cc(O)c(O)c(O)c2)[C@H]1OC(=O)c1cc(O)c(O)c(O)c1Oc1cc2c(c(O)c1O)Oc1cc(cc(O)c1O)C(=O)O[C@@H]1O[C@H](CO)[C@@H](O)[C@H](OC(=O)c3cc(O)c(O)c(O)c3)[C@H]1OC2=O)c1cc(O)c(O)c(O)c1` [NILOTININ D8], the half-maximal inhibitory concentration (IC50) worked out at 32.5 µM in series [1] and 4.67 µM in series [2]. Moreover, the outcome in the series on J774 [3] was Active.
As to `O=C1O[C@@H]2O[C@@H]3COC(=O)c4cc(O)c(O)c(O)c4-c4c(cc(O)c(O)c4O)C(=O)O[C@H]3[C@H](OC(=O)c3cc(O)c(O)c(O)c3)[C@H]2OC(=O)c2cc(Oc3c(C(=O)O)cc(O)c(O)c3O)c(O)c(O)c2Oc2cc1cc(O)c2O` [NILOTININ M4], the half-maximal inhibitory concentration (IC50) in series [1] came out at 38 µM; in [2], 3.16 µM.
As to `O=C1O[C@@H]2O[C@@H]3COC(=O)c4cc(O)c(O)c(O)c4-c4c(cc(O)c(O)c4O)C(=O)O[C@H]3[C@H](OC(=O)c3cc(O)c(O)c(O)c3)[C@H]2OC(=O)c2cc(Oc3c(C(=O)O[C@@H]4[C@@H](OC(=O)c5cc(O)c(O)c(O)c5)[C@@H]5OC(=O)c6cc(O)c(O)c(O)c6-c6c(cc(O)c(O)c6O)C(=O)OC[C@H]5O[C@H]4O)cc(O)c(O)c3O)c(O)c(O)c2Oc2cc1cc(O)c2O` [TAMARIXININ A], the IC50 is 18.4 µM in the series on Liver microsome, 41.5 µM in series [1] and 3.57 µM in series [2]. For the same molecule, the results for the inhibition in vivo at 50 mg/kg in the series on Mus musculus [5] and with Mus musculus [7] were 34.4% and 25%, respectively. Further, the inhibition in vivo at 100 mg/kg with Mus musculus [6] stood at 39%. The inhibition in vivo at 200 mg/kg with Mus musculus [4] was found to be 69.8%. In addition, the inhibition in vivo at 20 mg/kg in the series with Mus musculus [8] was 46%. Further, the inhibition result in the series on J774 [9], with J774 [10] and in the series on J774 [11] was “inactive” in each case. Further, the outcome in the series on J774 [3] was Active.
Regarding `Cc1c(C)c2c(c(C)c1O)CCC(C)(C(=O)O)O2` (stereo not drawn) [TROLOX], the IC50 in [1] was determined as 76.7 µM; in [2], 8 µM.

These data come from ChEMBL document CHEMBL3580579, “Anti-inflammatory Hydrolyzable Tannins from Myricaria bracteata” (J Nat Prod, 2015).
